Measured values reported in ChEMBL document CHEMBL1148507, “Discovery of a novel, orally active, small molecule gonadotropin-releasing hormone (GnRH) receptor antagonist” (J Med Chem, 2006).

Columns and labels:
Substance-P receptor = Substance-P receptor (Homo sapiens, UniProt P25103); assay: Binding affinity to human NK1 receptor
How it was run: (§1)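 Selectivity panel of 54 assays (ion channels, GPCRs, monoamine transporters) run at Cerep; Ki determined for hits at 10 µM; human isoform where marked.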

Histamine H2 receptor = Histamine H2 receptor (Homo sapiens, UniProt P25021); assay: Binding affinity to H2 receptor; how it was run: as §1
Histamine H2 receptor, sequence (P25021 whole entry): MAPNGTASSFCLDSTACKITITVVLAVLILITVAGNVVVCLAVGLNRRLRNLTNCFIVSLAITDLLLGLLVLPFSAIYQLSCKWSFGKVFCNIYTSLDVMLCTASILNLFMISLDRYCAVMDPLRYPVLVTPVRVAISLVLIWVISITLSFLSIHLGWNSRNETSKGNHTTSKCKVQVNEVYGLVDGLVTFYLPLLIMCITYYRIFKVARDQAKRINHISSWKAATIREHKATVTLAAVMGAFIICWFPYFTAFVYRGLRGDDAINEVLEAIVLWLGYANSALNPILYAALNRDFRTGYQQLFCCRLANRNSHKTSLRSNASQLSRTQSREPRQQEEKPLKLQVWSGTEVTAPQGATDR

Mu-type opioid receptor = Mu-type opioid receptor (Homo sapiens, UniProt P35372); assay: Binding affinity to human mu opiate receptor; how it was run: as §1
Mu-type opioid receptor, sequence (P35372 whole entry): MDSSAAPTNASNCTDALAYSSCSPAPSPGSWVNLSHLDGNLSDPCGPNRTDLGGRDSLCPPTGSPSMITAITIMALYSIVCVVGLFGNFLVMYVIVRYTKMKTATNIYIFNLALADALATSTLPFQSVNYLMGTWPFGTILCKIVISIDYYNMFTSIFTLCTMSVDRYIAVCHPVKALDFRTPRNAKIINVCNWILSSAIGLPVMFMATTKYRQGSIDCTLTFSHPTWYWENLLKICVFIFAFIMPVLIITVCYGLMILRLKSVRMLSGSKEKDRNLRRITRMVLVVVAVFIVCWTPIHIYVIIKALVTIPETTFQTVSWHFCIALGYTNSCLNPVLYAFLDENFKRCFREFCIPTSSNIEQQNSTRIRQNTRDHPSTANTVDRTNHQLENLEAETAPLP

[1] = Oral bioavailability in Sprague-Dawley rat at 5 mg/kg, iv and 20 mg/kg, po; type: ADME, organism-based; conditions: in vivo
How it was run: (§2)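 Intact male rats with indwelling jugular vein catheters, recovered overnight; single dose 5 mg/kg i.v. (5 mg/mL in 70% PEG400/30% H2O) or 20 mg/kg p.o. (20 mg/mL suspension in 0.5% CMC). Plasma by C18 HPLC, 50-70% ACN gradient in 10 mM ammonium phosphate pH 7, UV 260 nm; noncompartmental parameters; F = AUCp.o./AUCi.v.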

[2] = target: T1, Gonadotropin-releasing hormone receptor (Rattus norvegicus, UniProt P30969); assay: Antagonist activity at rat pituitary GnRH receptor assessed as inhibition of GnRH-stimulated inositol phosphate accumulation; type: functional; conditions: in the assay text read “recombinant rat” for “rat pituitary”
T1 sequence (P30969 whole entry): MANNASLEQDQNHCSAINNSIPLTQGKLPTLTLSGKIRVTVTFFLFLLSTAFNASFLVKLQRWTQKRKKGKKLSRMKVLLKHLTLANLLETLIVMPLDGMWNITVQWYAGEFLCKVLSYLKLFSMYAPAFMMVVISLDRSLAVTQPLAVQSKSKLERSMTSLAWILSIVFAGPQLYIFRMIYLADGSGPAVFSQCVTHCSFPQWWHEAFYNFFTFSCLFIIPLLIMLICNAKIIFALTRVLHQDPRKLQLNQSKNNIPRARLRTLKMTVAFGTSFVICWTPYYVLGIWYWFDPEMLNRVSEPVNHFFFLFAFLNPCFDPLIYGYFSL
How it was run: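 Rat receptor functional assay run against 100 nM GnRH; total inositol phosphate accumulation measured; IC50 with Hill coefficient derived.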

Rattus norvegicus [3] = assay: Suppression of testosterone level to below 0.5 ng/mL castrate level for 12 hrs in po dosed gonad intact Sprague-Dawley rat; type: ADME, organism-based; conditions: in vivo
How it was run: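 Single-housed intact male SD rats (300-325 g), jugular cannulated 3 days prior; basal bleed 7:00-7:30 am, then single oral dose 5.0, 25, 50 or 100 mg/kg in 0.5% CMC suspension, n = 6/dose; serial heparinized plasma; testosterone by coated-tube RIA; castrate level <0.5 ng/mL; mean ± SEM.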

[4] = target: Platelet-activating factor receptor (Homo sapiens, UniProt P25105); assay: Binding affinity to PAF; how it was run: as §1
Platelet-activating factor receptor, sequence (P25105 whole entry): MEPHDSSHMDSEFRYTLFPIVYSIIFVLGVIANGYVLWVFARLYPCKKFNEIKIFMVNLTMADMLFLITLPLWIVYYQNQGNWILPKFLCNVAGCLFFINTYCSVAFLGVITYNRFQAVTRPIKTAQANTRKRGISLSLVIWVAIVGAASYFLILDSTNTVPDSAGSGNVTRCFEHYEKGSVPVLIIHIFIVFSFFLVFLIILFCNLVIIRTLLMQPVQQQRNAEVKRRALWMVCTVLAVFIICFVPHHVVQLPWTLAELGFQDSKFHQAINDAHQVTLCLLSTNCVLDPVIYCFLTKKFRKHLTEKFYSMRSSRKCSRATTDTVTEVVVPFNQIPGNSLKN

[5] = target: Muscarinic acetylcholine receptor M1 (Homo sapiens, UniProt P11229); assay: Binding affinity to human M1 receptor; how it was run: as §1
[6] = Half life in Sprague-Dawley rat at 5 mg/kg, iv or 20 mg/kg, po; type: ADME, organism-based; conditions: in vivo; how it was run: as §2
[7] = target: Kappa-type opioid receptor (Homo sapiens, UniProt P41145); assay: Binding affinity to kappa opiate receptor; how it was run: as §1
[8] = target: Sodium-dependent dopamine transporter (Homo sapiens, UniProt Q01959); assay: Binding affinity to human DA transporter; how it was run: as §1
[9] = target: T2, Voltage-gated L-type calcium channel (Homo sapiens, UniProt Q13936+Q13698+Q01668+O60840); assay: Binding affinity to diltiazem site of L type calcium channel; type: protein assay; how it was run: as §1
Cytochrome P450 1A2 = Cytochrome P450 1A2 (Homo sapiens, UniProt P05177); assay: Inhibition of CYP1A2; type: ADME
Rattus norvegicus [10] = assay: Suppression of luteinizing hormone levels to below 0.12 mIU/mL in po dosed castrated Sprague-Dawley rat; type: ADME, organism-based; conditions: in vivo
How it was run: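 Male SD rats (200-225 g) castrated under halothane, 14 days recovery, jugular cannulated; basal bleed then single oral dose 5.0, 20, 50 or 100 mg/kg in 0.5% CMC, n = 6/dose; serial plasma LH by coated-tube RIA, detection limit 0.12 mIU/mL; mean ± SEM.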

[11] = target: 5-hydroxytryptamine receptor 2C (Homo sapiens, UniProt P28335); assay: Binding affinity to human 5HT2C receptor; how it was run: as §1
5-hydroxytryptamine receptor 2C, sequence (P28335 whole entry): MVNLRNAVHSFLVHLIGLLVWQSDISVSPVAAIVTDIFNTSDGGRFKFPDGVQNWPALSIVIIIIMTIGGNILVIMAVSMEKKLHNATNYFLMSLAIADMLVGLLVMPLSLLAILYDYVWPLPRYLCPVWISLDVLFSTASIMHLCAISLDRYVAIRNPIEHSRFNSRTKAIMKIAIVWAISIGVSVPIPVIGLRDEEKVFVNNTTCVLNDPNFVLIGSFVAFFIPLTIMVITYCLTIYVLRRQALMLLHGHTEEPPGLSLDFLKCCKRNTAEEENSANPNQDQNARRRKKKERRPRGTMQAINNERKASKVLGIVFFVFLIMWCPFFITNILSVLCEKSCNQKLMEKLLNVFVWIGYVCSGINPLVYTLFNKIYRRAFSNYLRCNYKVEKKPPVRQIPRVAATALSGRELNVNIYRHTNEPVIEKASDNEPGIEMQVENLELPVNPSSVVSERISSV

[12] = target: T2, Voltage-gated L-type calcium channel; assay: Binding affinity to DHP site of L type calcium channel; type: protein assay; how it was run: as §1
Cytochrome P450 2C19 = Cytochrome P450 2C19 (Homo sapiens, UniProt P33261); assay: Inhibition of CYP2C19; type: ADME
Cytochrome P450 2D6 = Cytochrome P450 2D6 (Homo sapiens, UniProt P10635); assay: Inhibition of CYP2D6; type: ADME
[13] = Clearance in Sprague-Dawley rat at 5 mg/kg, iv or 20 mg/kg, po; type: ADME, organism-based; conditions: in vivo; how it was run: as §2
[14] = target: T2, Voltage-gated L-type calcium channel; assay: Binding affinity to L type calcium channel; type: protein assay; how it was run: as §1
[15] = target: Muscarinic acetylcholine receptor M4 (Homo sapiens, UniProt P08173); assay: Binding affinity to human M4 receptor; how it was run: as §1
Muscarinic acetylcholine receptor M4, sequence (P08173 whole entry): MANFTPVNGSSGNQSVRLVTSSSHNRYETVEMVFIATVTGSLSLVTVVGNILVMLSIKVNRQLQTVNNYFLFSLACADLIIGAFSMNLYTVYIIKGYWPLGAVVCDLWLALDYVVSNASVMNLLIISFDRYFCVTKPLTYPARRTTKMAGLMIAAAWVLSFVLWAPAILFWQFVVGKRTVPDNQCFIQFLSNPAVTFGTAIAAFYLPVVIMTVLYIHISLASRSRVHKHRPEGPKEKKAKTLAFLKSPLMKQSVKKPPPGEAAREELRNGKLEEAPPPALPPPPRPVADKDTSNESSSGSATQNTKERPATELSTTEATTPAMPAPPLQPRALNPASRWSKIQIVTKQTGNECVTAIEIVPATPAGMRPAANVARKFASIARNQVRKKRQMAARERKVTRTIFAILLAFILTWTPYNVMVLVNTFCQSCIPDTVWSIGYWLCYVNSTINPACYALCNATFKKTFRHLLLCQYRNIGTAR

[16] = Volume of distribution in Sprague-Dawley rat at 5 mg/kg, iv or 20 mg/kg, po; type: ADME, organism-based; conditions: in vivo, read-out: Vdss; how it was run: as §2
[17] = target: Sodium-dependent noradrenaline transporter (Homo sapiens, UniProt P23975); assay: Binding affinity to human NE transporter; how it was run: as §1
Cytochrome P450 3A4 = Cytochrome P450 3A4 (Homo sapiens, UniProt P08684); assay: Inhibition of CYP3A4; type: ADME
[18] = target: Sodium-dependent serotonin transporter (Homo sapiens, UniProt P31645); assay: Binding affinity to human 5HT transporter; how it was run: as §1
Cytochrome P450 2C9 = Cytochrome P450 2C9 (Homo sapiens, UniProt P11712); assay: Inhibition of CYP2C9; type: ADME
Cytochrome P450 2C9, sequence (P11712 whole entry): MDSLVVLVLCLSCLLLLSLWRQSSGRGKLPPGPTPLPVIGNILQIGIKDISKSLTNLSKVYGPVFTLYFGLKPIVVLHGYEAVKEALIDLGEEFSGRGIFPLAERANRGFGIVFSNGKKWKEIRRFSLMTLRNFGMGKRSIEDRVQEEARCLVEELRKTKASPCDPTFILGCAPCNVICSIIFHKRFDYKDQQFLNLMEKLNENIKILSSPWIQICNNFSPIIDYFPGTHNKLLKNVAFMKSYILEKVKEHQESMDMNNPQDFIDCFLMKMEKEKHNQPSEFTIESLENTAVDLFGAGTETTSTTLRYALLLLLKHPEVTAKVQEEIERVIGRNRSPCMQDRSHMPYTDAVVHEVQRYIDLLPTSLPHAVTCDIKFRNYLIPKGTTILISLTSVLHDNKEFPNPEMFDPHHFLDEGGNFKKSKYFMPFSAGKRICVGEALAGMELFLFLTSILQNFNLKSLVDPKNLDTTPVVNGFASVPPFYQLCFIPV

[19] = target: 5-hydroxytryptamine receptor 2A (Homo sapiens, UniProt P28223); assay: Binding affinity to human 5HT2A receptor; how it was run: as §1
D(4) dopamine receptor = D(4) dopamine receptor (Homo sapiens, UniProt P21917); assay: Binding affinity to human D4.4 receptor; how it was run: as §1
[20] = target: 5-hydroxytryptamine receptor 7 (Homo sapiens, UniProt P34969); assay: Binding affinity to human 5HT7 receptor; how it was run: as §1
5-hydroxytryptamine receptor 7, sequence (P34969 whole entry): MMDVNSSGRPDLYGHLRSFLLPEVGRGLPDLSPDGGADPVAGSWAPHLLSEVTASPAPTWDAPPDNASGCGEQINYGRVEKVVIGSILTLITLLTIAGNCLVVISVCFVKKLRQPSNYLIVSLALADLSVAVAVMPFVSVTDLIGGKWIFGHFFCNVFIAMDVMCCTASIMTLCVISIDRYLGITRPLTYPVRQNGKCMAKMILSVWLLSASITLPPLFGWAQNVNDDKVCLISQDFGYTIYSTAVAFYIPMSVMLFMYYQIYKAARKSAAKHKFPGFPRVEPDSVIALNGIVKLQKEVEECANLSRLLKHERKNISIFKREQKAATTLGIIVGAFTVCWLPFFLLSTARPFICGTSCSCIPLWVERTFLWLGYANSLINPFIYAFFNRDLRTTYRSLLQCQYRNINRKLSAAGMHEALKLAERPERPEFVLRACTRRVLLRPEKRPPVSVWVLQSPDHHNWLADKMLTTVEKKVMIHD

D(1A) dopamine receptor = D(1A) dopamine receptor (Homo sapiens, UniProt P21728); assay: Binding affinity to human D1 receptor; how it was run: as §1
D(1A) dopamine receptor, sequence (P21728 whole entry): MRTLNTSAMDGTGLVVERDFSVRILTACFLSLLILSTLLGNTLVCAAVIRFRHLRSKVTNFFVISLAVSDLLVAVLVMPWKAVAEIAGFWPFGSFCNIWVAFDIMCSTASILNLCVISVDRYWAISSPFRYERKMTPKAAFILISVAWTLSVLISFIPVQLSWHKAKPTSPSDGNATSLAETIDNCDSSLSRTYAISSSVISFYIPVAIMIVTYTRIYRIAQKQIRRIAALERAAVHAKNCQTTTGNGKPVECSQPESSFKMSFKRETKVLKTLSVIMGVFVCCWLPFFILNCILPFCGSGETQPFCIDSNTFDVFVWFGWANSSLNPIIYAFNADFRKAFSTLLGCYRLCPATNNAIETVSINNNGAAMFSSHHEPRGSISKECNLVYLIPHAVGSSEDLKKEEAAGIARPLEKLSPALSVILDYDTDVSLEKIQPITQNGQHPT

[21] = target: T1, Gonadotropin-releasing hormone receptor; assay: Binding affinity to rat pituitary GnRH receptor
D(3) dopamine receptor = D(3) dopamine receptor (Homo sapiens, UniProt P35462); assay: Binding affinity to human D3 receptor; how it was run: as §1
D(3) dopamine receptor, sequence (P35462 whole entry): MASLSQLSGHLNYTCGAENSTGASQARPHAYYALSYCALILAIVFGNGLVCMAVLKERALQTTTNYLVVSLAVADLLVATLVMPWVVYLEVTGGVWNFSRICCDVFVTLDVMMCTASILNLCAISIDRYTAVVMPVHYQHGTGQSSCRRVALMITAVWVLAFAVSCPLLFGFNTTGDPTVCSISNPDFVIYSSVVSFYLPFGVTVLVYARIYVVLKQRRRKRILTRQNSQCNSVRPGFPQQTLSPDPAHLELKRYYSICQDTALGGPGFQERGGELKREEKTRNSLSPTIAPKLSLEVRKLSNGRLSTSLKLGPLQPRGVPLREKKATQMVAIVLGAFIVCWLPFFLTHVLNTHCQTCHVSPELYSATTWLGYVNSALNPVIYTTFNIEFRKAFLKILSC

Adenosine receptor A3 = Adenosine receptor A3 (Homo sapiens, UniProt P0DMS8); assay: Binding affinity to human A3 receptor; how it was run: as §1
[22] = Inhibition KCl-stimulated calcium channel activity
[23] = target: Type-1 angiotensin II receptor (Homo sapiens, UniProt P30556); assay: Binding affinity to human AT1 receptor; how it was run: as §1
Type-1 angiotensin II receptor, sequence (P30556 whole entry): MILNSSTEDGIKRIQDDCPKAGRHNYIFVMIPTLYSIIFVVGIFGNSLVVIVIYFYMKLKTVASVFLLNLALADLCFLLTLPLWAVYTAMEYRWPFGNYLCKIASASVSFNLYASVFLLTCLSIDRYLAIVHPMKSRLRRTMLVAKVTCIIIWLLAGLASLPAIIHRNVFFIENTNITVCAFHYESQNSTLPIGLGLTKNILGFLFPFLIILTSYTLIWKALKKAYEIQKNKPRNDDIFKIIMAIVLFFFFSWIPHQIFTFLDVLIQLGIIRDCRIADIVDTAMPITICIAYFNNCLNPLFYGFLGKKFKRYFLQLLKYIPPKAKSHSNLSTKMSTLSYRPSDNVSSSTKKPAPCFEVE

Substance-P receptor, sequence (P25103 whole entry, canonical isoform): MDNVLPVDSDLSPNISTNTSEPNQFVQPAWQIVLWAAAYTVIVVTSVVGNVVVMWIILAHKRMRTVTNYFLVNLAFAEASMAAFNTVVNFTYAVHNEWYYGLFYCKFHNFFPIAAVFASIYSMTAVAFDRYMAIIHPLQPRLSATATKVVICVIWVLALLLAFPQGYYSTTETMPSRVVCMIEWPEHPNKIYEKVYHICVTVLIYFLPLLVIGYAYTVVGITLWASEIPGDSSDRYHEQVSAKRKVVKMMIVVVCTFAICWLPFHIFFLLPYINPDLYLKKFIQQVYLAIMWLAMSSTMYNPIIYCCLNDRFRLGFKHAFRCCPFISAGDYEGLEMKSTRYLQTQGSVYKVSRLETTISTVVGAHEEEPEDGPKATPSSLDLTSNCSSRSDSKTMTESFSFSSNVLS

## COc1nc(NCCCN2CCOCC2)nc(OC)c1NC(=O)c1ccc(Oc2cc3c(cc2C)CCC3(C)C)o1
Substance-P receptor
  Ki: 1250 nM
Histamine H2 receptor
  Ki: 1220 nM
Mu-type opioid receptor
  Ki: 1400 nM
[1]
  bioavailability: 26%
[2]
  IC50: 8.8 nM
Rattus norvegicus [3]
  Activity: Dose-dependent effect
[4]
  Ki: 1060 nM
[5]
  Ki: 4120 nM
[6]
  half-life: 5.1 h
[7]
  Ki: 1960 nM
[8]
  Ki: 1800 nM
[9]
  Ki: 370 nM
Cytochrome P450 1A2
  IC50: > 30000 nM
Rattus norvegicus [10]
  Activity: Dose-dependent effect
[11]
  Ki: 964 nM
[12]
  Ki: 145 nM
Cytochrome P450 2C19
  IC50: > 30000 nM
Cytochrome P450 2D6
  IC50: > 30000 nM
[13]
  clearance: 5.5 mL/min/kg
[14]
  Ki: 145 nM
[15]
  Ki: 3680 nM
[16]
  Vd: 1.1 L/kg
[17]
  Ki: 5090 nM
Cytochrome P450 3A4
  IC50: > 30000 nM
[18]
  Ki: 1430 nM
Cytochrome P450 2C9
  IC50: 3000 nM
[19]
  Ki: 583 nM
D(4) dopamine receptor
  Ki: 2510 nM
[20]
  Ki: 1750 nM
D(1A) dopamine receptor
  Ki: 1620 nM
[21]
  Ki: 0.4 nM
D(3) dopamine receptor
  Ki: 1180 nM
Adenosine receptor A3
  Ki: 628 nM
[22]
  IC50: 6300 nM
[23]
  Ki: 3710 nM
